TRPC4 inh = inhibitors of mouse TRPC4 channel; Q9QUQ5; HEK293 TRPC4beta/mu-opioid, DAMGO-evoked Fluo4 calcium flux; hits give low values; B-score at 10 µM; actives 0.39% (n = 300,000); AID 2247;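 active means B-score over 3 SD under the library average, no early fluorescence shift, positive overall ratio signal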
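Assay system: HEK293 cells with stable TRPC4beta plus mu-opioid receptor expression. Dosing: single dose. Measured by: Fluo4 Ca2+ flux fluorescence. Also added: DAMGO in two steps, submaximal then maximal. Read-out: B score from integrated Fluo4 fluorescence ratio.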
TRPC4 PAM = TRPC4 (mouse) allosteric potentiation | actives 0.42% (n = 310,000) | Q9QUQ5 | B-score at 10 µM | HEK293 TRPC4beta/mu-opioid, DAMGO EC20, Fluo-4 Ca2+ flux; hits give high values | AID 2227;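 active means B-score of calcium response area above 5 SD of library B-scores, with initial fluorescence ratio within 5 SD of library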
TRPC6 act = mouse TRPC6 channel activation; B-score at 10 µM; Q61143; HEK293-TRPC6 membrane potential dye fluorescence; hits give high values; AID 2550; actives 0.13% (n = 310,000);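 active means B-score of the integrated fluorescence ratio above library mean plus 3 SD, and starting fluorescence ratio within library mean plus 5 SD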;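 further: higher score means more depolarization so channel activation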
TRPC4 act = TRPC4 (mouse) channel activation; Q9QUQ5; HEK293 TRPC4beta/mu-opioid, Fluo4 calcium fluorescence; hits give high values; B-score at 10 µM; actives 0.49% (n = 310,000); AID 2237;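 active means B-score above 5 SD of library B-scores, and initial fluorescence ratio not above library mean plus 5 SD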;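 further: positive B-score marks a calcium rise read as TRPC4 activation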
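Technique: kinetic Fluo4 calcium fluorescence; Test system: TRPC4beta and mu-opioid receptor HEK293 stable cells; Measure: B-scored integrated calcium fluorescence ratio; Benchmarks: low control buffer alone, high control maximal DAMGO; Schedule: 45 min room-temperature Fluo4 loading, 110 s read.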
TRPC6 inh = mouse TRPC6 channel inhibition; Q61143; actives 1.1% (n = 310,000); B-score at 10 µM; HEK293-TRPC6, membrane potential dye, ACh-evoked depolarization; hits give low values;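 active means B-score under library mean minus 3 SD, initial fluorescence not abnormally high, positive integrated signal ratio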;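 further: B-score derived from integrated fluorescence ratio over the kinetic read; more negative B-score means stronger inhibition of depolarization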
Hits are given with their value; 0 = inactive. An excerpt weighted towards active compounds, which were near 2.3% of everything screened.

SMILES	TRPC4 inh	TRPC4 PAM	TRPC6 act	TRPC4 act	TRPC6 inh
COc1ccc(Cl)cc1NC(=S)NCCc1ccc(F)cc1	0	0	0	0	0
Cn1c(CN2CCCCC2)nc2cc(NC(=O)c3cccs3)ccc21	0	0	0	0	0
COc1cccc(/C=N/NC(=O)c2cccs2)c1	0	0	0	0	0
CCCCN(C)CCNC(=O)CCn1nc(-c2ccc(Cl)cc2)ccc1=O	0	11	0	64	0
Cc1cc(C(=O)Cn2nnc3ccccc3c2=O)c(C)n1-c1ccccc1F	0	14	0	0	0
CCc1nnc(NC(=O)CN2C(=O)NC3(CC(C)CC(C)(C)C3)C2=O)s1 (stereo unspecified)	0	0	0	0	0
CCOc1ccc(NC(=S)NCc2ccco2)cc1	0	0	0	0	0
O=c1c2ccc(Cl)cc2nc(-c2ccc([N+](=O)[O-])cc2)n1O	0	0	0	63	0
N/C(=N\OC(=O)COc1ccc2ccccc2c1Br)c1ccncc1	0	0	0	0	-5.02
COCCCNC(=O)CN(CCc1ccccc1)S(=O)(=O)c1ccc(OC)cc1	0	0	0	0	0
Cc1cc(=O)oc2c3c4c(cc12)OCCN4CCC3	0	0	0	0	0
CCOc1ccc(NC(=O)N(CCN(C)C)C(C)c2cccnc2)cc1 (stereo unspecified)	0	0	0	0	0
CCOC(=O)N1CCN(S(=O)(=O)c2ccc(C(=O)NNc3nc4c(C)cccc4s3)cc2)CC1	0	0	0	0	0
CC(C)(C)c1ccc(-c2nc3cc(N)ccc3o2)cc1	0	18	0	0	0
Cc1ccc(C(=O)NCC(c2ccco2)N2CCc3ccccc32)cc1C (stereo unspecified)	0	0	0	0	0
CN(C)CCCN(C(=O)c1ccc(C(=O)c2ccccc2)cc1)c1nc2cc3c(cc2s1)OCO3	0	0	0	0	0
CC(C)Cc1ccc(CN2CCCC(NC(=O)CCN3CCCO3)C2)cc1 (stereo unspecified)	0	0	0	0	0
COc1ccc2[nH]c(=O)c(CN(C(C)=O)C3CCCCC3)cc2c1	0	0	0	0	0
O=c1c2cc(Br)ccc2nc(-c2cccc(C(F)(F)F)c2)n1O	0	0	0	193	0
CCCCN(CCCNC(=O)c1ccc(CS(=O)(=O)c2c(Cl)cccc2Cl)o1)Cc1ccccc1	0	0	0	0	0
COc1cccc(C(c2nnnn2CCc2ccccc2)N2CCN(c3ccccc3)CC2)c1OC (stereo unspecified)	0	0	0	0	0
Cc1ccn(CC(=O)N2CCCC(N3CCN(c4ccc(F)cc4)CC3)C2)n1 (stereo unspecified)	0	0	0	0	0
CN(C)CCCN(C(=O)c1ccco1)c1nc2cc3c(cc2s1)OCO3	0	0	0	0	-7.8
COc1ccc(CNc2nc3ccccc3n2CCN2CCCCC2)cc1	0	0	0	0	0
N#C/C(=C/c1cccn1-c1cccc(C(=O)O)c1)c1ccc(Cl)cc1	-6	0	0	0	0
SMILES	TRPC4 inh	TRPC4 PAM	TRPC6 act	TRPC4 act	TRPC6 inh
CCc1ccc(OC(C)C(=O)Nc2ccc(S(=O)(=O)Nc3nccs3)cc2)cc1 (stereo unspecified)	0	12	0	0	0
Cc1ccc(NS(=O)(=O)c2cc(C(=O)NCc3ccccn3)ccc2Cl)cc1C	0	11	0	0	0
O=C(CN1C(=O)NC2(CCCCCC2)C1=O)c1ccccc1	0	0	0	0	0
COc1ccccc1OCC(=O)NNC(=O)c1ccc2c(=O)n3c(nc2c1)CCC3	0	0	0	0	0
CCOc1ccc(N=CNc2ccc(OCC)cc2)cc1	0	15	0	0	0
COC(=O)c1ccc(NC(=O)CCN2CCN(Cc3ccccc3)CC2)cc1	0	27	0	0	0
COc1ccc(-c2cc(-c3ccccc3)nc(NN)n2)cc1OC	0	0	0	0	0
CCOc1ccc(-n2cc(-c3ccccc3)c3c(N4CCOCC4)ncnc32)cc1	0	16	0	0	0
CCOC(=O)C1(CCOc2ccccc2)CCN(Cc2cccn2-c2cccnc2)CC1	0	0	0	116	0
COc1ccc(CCn2nnnc2C(CC(C)C)N2CCC(C(N)=O)CC2)cc1OC (stereo unspecified)	0	0	0	0	0
CC1CC(C)CN(CCCNC(=O)c2cn(C)c3ccc(S(=O)(=O)N4CCCC4)cc3c2=O)C1 (stereo unspecified)	0	0	0	55	0
Cc1cccc(Nc2c3c(nc4ccccc24)CCC3)c1	-6	0	0	0	0
O=C(Nc1nc(-c2ccccn2)cs1)c1cccc(-n2cnnn2)c1	0	13	0	0	0
COc1ccc(/C=N/N2CCN(c3ccccc3OC)CC2)cc1OC	0	0	0	0	0
COC(=O)C1=C(CN2CCc3ccccc32)NC(=O)NC1c1cc(C)ccc1C (stereo unspecified)	0	0	0	0	0
CC(C)(CO)NCC(O)COc1ccc2c(c1)CCC2 (stereo unspecified)	0	0	0	0	0
O=C(CCN1C(=O)c2ccccc2C1=O)N1CCOCC1	0	0	0	0	0
COc1ccc(CN2CCCC(C(=O)c3cccc(C(F)(F)F)c3)C2)cc1O (stereo unspecified)	-8	0	0	62	0
Cc1ccc(C(C)C)c(OCCNCc2ccccc2)c1	0	0	0	0	0
c1ccc(-c2cc3c(N4CCN(c5ccccc5)CC4)ncnc3s2)cc1	0	0	0	0	0
Cn1c(N)c(C(=O)NCc2ccccc2Cl)sc1=S	0	0	0	0	0
Cc1cc2nnc(SCC(=O)N3C(C)CCCC3C)n2c(N)n1 (stereo unspecified)	0	0	0	0	0
CCC(NC(=O)Nc1nnc(C(F)(F)F)s1)(C(F)(F)F)C(F)(F)F	0	0	0	0	-6.1
CCCCN(CC)CCCNC(=O)c1ccc(CS(=O)(=O)c2c(Cl)cccc2Cl)o1	0	0	0	62	0
Cc1ccc(-c2nc3c(c(=O)c4ccccc4n3C)c(=O)n2-c2ccc(F)cc2)cc1	0	0	0	0	0
SMILES	TRPC4 inh	TRPC4 PAM	TRPC6 act	TRPC4 act	TRPC6 inh
Cc1cccc(-n2cc(-c3ccccc3)c3c(NN4CCOCC4)ncnc32)c1	0	14	0	0	0
O=C(Nc1ccc(Cl)c([N+](=O)[O-])c1)c1ccncc1	0	0	0	0	0
COC(=O)CCC(=O)Nc1nnc(C(F)(F)F)s1	0	0	0	0	0
O=C(N/N=C/c1cccc(NC(=O)c2ccc(Cl)cc2)c1)c1cccc(O)c1	0	0	0	0	0
COc1ccccc1-c1ccc(/C=C2/C=C(C)OC2=O)o1	0	0	0	0	0
CN(C)S(=O)(=O)c1cccc(C(=O)NCC(=O)NC2CCN(Cc3ccccc3)CC2)c1	0	0	0	0	0

High-throughput results from PubChem BioAssay.
